High-throughput results: PubChem, Broad Institute
CaV13 FRET inh = Primary screen for inhibitors of IQ motif and Ca2+-dependent inactivation inhibitor domain binding in CACNA1D, Förster resonance energy transfer in living cells, …; inhibition, % at 12.3 µM; AID 743397; 340,000 tested, 0.098% active; HEK cells, CFP/YFP FRET ICDI-IQ, plate reader, 10 min; percent FRET-ratio fall versus neutral wells;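 active means mean replicate inhibition of at least 30% and at least 1% of replicates passing that level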;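 further: 0% = median of the neutral control wells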
FN deposit inh = fibronectin deposition inhibition; AID 743247; 350,000 tested, 0.086% active; AH1F fibroblasts, Alexa488-fibronectin deposition fluorescence, overnight; inhibition, % at 12.6 µM;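 active means mean inhibition across replicates of 30% or more, regardless of how many single replicates reach that level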;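 further: positive control wells lacked labelled fibronectin entirely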
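Assay system: AH1F fibroblast monolayer, labelled fibronectin deposition. Amount: 10000 cells per well. Also added: labelled fibronectin 24 nM. Compound: single-point pinned compound. Incubation: cell attachment 1 h, compound and FN exposure overnight. Detection: fluorescence after three HBSS washes, excitation 485 nm, emission 525 nm. Read-out: inhibition of fibronectin deposition signal.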
CASP6 VEID inh = inhibitors of human caspase-6. P55212. purified caspase-6, Z-VEID-R110 cleavage fluorescence. inhibition, % at 12.5 µM. 350,000 tested, 0.53% active. AID 686996;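 active means mean inhibition across replicates at least about 35%, with every replicate also reaching that limit, limit read from the data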;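 further: 0% = median of neutral control wells and 100% = no fluorescence left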
Target sequence (P55212 24-179 limits assumed): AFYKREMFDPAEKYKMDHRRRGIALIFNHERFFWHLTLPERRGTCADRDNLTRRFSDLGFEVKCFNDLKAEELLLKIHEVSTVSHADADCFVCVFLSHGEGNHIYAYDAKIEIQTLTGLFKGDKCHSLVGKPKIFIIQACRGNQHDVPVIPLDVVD
Target sequence (P55212 194-293 limits assumed): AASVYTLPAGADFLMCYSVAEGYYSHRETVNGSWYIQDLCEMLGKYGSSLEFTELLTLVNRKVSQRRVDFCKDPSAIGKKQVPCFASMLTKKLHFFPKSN
DENV2 CPE = inhibitors of DENV2 cytopathic effect; DENV2-infected cells, cytopathic effect rescue, plate reader; CPE inhibition, % at 9.99 µM; 350,000 tested, 1.7% active; AID 651640; in the data active means CPE inhibition above about 20%, passing the limit was not always enough; tested in BHK-21 cells;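 further: 0% = median of neutral control wells and 100% = median of positive control wells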
XiGFP reactiv = reactivates the inactive X chromosome in mouse fibroblasts | XiGFP mouse fibroblasts, % GFP-positive cells imaging, 3 d; cells co-treated with 5-aza-dC sensitizer; scaled so ellipticine positive control = 100% | activation, % at 7.58 µM | 360,000 tested, 0.055% active | AID 743238;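 active means mean normalized replicate activation at least 10% and every replicate at or above 10%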;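 further: 0% = median of on-plate neutral control wells and 100% = ellipticine 6 µM median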
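Material: SV40-immortalized XiGFP fibroblast cells, line 68-5-11 | Buffer or medium: DMEM containing 5-aza-dC | Dosing: One concentration, pinned | Times: 3 d treatment, 15 min room-temperature fixation | Controls: Ellipticine 6 µM positive control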
Active calls of the source: *; ? = inconclusive; / = no result given. The list is not random: actives were taken first. Their share in the collection is about 2%.

SMILES	CaV13 FRET inh	FN deposit inh	CASP6 VEID inh	DENV2 CPE	XiGFP reactiv
Cc1ccc([C@@H]2[C@@H]3C(=O)N(c4ccccc4)C(=O)[C@@H]3[C@]3(C)C(=O)N(CC4CC4)CC(=O)N23)o1	-9.2	-14.2	-4.4	50.4*	0.0
CC1=CC(C)(C)n2c(O)c(N=N)c3cc(C)cc1c32	-2.6	-8.7	-1.4	49.2*	0.0
N#CC1=C(N)Oc2cc(O)c(Cl)cc2C1c1ccccc1F (stereo not drawn)	5.3	3.7	44.1*	-6.8	-0.1
CC(C)NC(=O)Nc1ccc2c(c1)C(=O)N([C@@H](C)CO)C[C@H](C)[C@@H](CN(C)C(=O)Nc1ccc3c(c1)OCO3)O2	/	/	-0.1	20.8*	-0.2
O=C(COC(=O)c1ccc([N+](=O)[O-])s1)c1ccc[nH]1	-1.7	6.4	99.2*	?	-0.2
CCOc1ccc(Nc2nc(Cc3nnc(SCC(=O)N(CC)CC)n3C)cs2)cc1	-3.7	2.0	/	/	/
CC(=O)N(C)C[C@@H]1Oc2ncc(C#Cc3ccccc3)cc2C(=O)N([C@H](C)CO)C[C@H]1C	/	/	-0.6	-6.4	-0.5
O=C(CN1C(=O)/C(=C/c2ccco2)SC1=S)Nc1ccc(C(=O)O)c(O)c1	-6.7	-1.7	73.3*	0.6	0.0
O=C1COc2ccc(S(=O)(=O)N3CCN(c4cccc(C(F)(F)F)c4)CC3)cc2N1	-11.3	7.9	6.3	-4.5	0.0
O=C1NC(=Nc2ccc(O)cc2)S/C1=C/c1ccco1	-2.5	9.0	39.3*	-0.6	0.0
COc1cc(CN2CCCC(C(=O)c3ccc(C(C)(C)C)cc3)C2)cc(OC)c1O (stereo not drawn)	15.5	2.0	-6.3	25.8*	0.0
Nc1[nH]c(C(=O)c2ccccc2)c(-c2ccc(F)cc2)c1C(=O)NCCc1c[nH]c2ccccc12	-10.4	8.1	-4.0	-11.4	0.0
Cc1ccc(C)c(N2N=C(C(=O)OCc3nnc(-c4ccccc4Br)o3)CCC2=O)c1	-4.6	-0.7	61.4*	3.5	0.2
N#Cc1c(SCC(=O)Nc2nc3ccccc3s2)sc2c(O)cc(=O)[nH]c12	-7.3	4.8	60.1*	7.0	0.0
CCc1ccc(CN(Cc2cccnc2)C(=O)/C=C/c2ccc(OC)cc2)cc1	-3.2	-8.3	98.2*	-6.3	0.0
CO[C@H]1CN(C)C(=O)c2cc(NC(=O)CC(F)(F)F)ccc2OC[C@@H](C)NC[C@H]1C	/	-8.5	-0.7	25.8*	0.0
C[C@H]1CN([C@@H](C)CO)C(=O)c2cc(NC(=O)CCC(F)(F)F)ccc2O[C@H]1CN(C)C(=O)Nc1cccc2ccccc12	/	/	1.3	26.1*	0.0
COc1ccccc1Cn1c(=S)[nH]c2cc(C(=O)N3CCN(c4ccccc4OC)CC3)ccc2c1=O	-6.0	12.7	-1.3	9.2	0.1
CCCNC(=O)Nc1ccc2c(c1)C(=O)N(C)C[C@H](OC)[C@H](C)CN(Cc1ccccc1)[C@H](C)CO2	/	-11.0	/	/	0.6
O=C(N/N=C/c1ccc(Br)s1)c1ccccc1[N+](=O)[O-]	-5.2	4.7	/	/	/
C/C=C/c1ccc2c(c1)[C@H]1[C@H](CCN1S(=O)(=O)c1ccccc1F)[C@H](CO)N2	/	5.5	/	25.5*	0.0
CCCNC(=O)Nc1ccc2c(c1)C(=O)N(C)C[C@H](OC)[C@@H](C)CN(Cc1ccc(-c3ccccn3)cc1)[C@@H](C)CO2	/	6.2	/	/	-0.6
O=C(COC(=O)c1ccc([N+](=O)[O-])s1)NCCc1ccccc1	/	/	99.2*	/	/
CNC[C@H]1Oc2cc(C#CC3(O)CCCC3)ccc2S(=O)(=O)N([C@H](C)CO)C[C@@H]1C	/	-1.4	0.4	2.6	0.0
O=C(Cc1ccncc1)NCC[C@@H]1CC[C@@H](NC(=O)C2CCCC2)[C@@H](CO)O1	/	-6.9	-3.1	3.3	0.0
SMILES	CaV13 FRET inh	FN deposit inh	CASP6 VEID inh	DENV2 CPE	XiGFP reactiv
C[C@H](CO)N1C[C@H](C)[C@H](CN(C)S(=O)(=O)c2cn(C)cn2)Oc2c(NS(=O)(=O)c3ccccc3)cccc2C1=O	/	/	-3.9	-3.4	-0.1
N#CC1=C(N)Oc2cc(O)c(Cl)cc2C1c1cccnc1 (stereo not drawn)	-1.2	5.8	1.8	8.8	0.4
COc1ccccc1-c1cnc2c(c1)C(=O)N([C@H](C)CO)C[C@@H](C)[C@H](CN(C)Cc1cccnc1)O2	/	-1.2	-1.0	26.5*	0.1
O=S(=O)(c1ccccc1F)N1CC[C@@H]2[C@H](CO)Nc3ccc(-c4ccccc4)cc3[C@@H]21	/	6.6	-0.3	23.8*	4.5
C[C@H]1CCCCO[C@H](CN(C)C(=O)CCCN(C)C)[C@@H](C)CN([C@@H](C)CO)C(=O)c2cc(NC(=O)c3ccccc3)ccc2O1	/	/	-18.5	52.9*	-1.2
O=C(C[C@@H]1C=C[C@H](NC(=O)c2cccnc2)[C@@H](CO)O1)NCCN1CCCCC1	/	20.4	/	/	0.3
Cc1cccn2c(=O)c(/C=C(\C#N)C(=O)NC3CCS(=O)(=O)C3)c(N3CC(C)OC(C)C3)nc12 (stereo not drawn)	2.8	3.3	2.0	-1.4	0.2
O=C(Nc1ccc(F)cc1)N1CCCCN2[C@H](CO)[C@@H](c3ccc(C4=CCCCC4)cc3)[C@H]2C1	/	/	1.6	28.8*	0.1
CS(=O)(=O)c1cccc(-c2nnc(NC(=O)c3ccc(S(=O)(=O)N4CCCC4)cc3)o2)c1	-5.6	-5.2	1.9	60.7*	0.0
Cc1noc(C)c1NC(=O)Nc1ccc2c(c1)C(=O)N([C@@H](C)CO)C[C@H](C)[C@@H](CN(C)Cc1ccc(Cl)c(Cl)c1)OCCCC[C@@H](C)O2	/	/	-2.6	-4.9	0.1
CO[C@H]1CN(C)C(=O)c2ccc(NC(=O)c3ccc(-c4ccccc4)cc3)cc2OC[C@H](C)NC[C@@H]1C	/	12.4	0.8	-6.7	-0.4
C=C1C(=O)O[C@@H]2C[C@@H](C)[C@@H]3C=CC(=O)[C@@]3(C)[C@@H](OC(C)=O)[C@H]12	-3.9	38.8*	3.7	-19.1	0.0
Cc1ccc(CC(=O)Nc2cccc(C(=O)Nc3c(C)n(C)n(-c4ccccc4)c3=O)c2)cc1C	-15.6	-13.3	1.8	30.5*	0.0
COc1ccc2c3c([nH]c2c1)[C@H](CO)N(C(=O)Nc1ccc(F)cc1)CC31CN(CC2CCOCC2)C1	/	/	0.4	11.1	0.3
O=C(N[C@@H]1CC[C@@H](CC(=O)N2CCCCC2)O[C@@H]1CO)c1ccccn1	/	9.5	1.2	-8.0	0.3
CC1(C)CC(=O)N(CC(=O)O)c2ccccc2S1(=O)=O	2.1	-9.8	-3.2	33.8*	0.1
CC(OC(=O)c1n[nH]c2ccccc12)C(=O)Nc1ccccc1[N+](=O)[O-] (stereo not drawn)	-4.8	9.6	35.9*	-0.8	0.0
